In ChEMBL document CHEMBL1139436, “Quantitative structure-activity relationship of sesquiterpene lactones as inhibitors of the transcription factor NF-kappaB” (J Med Chem, 2004) one finds IC100 and pIC100 data, which are given here for 31 compounds.

T1 sequence (P19838 whole entry, looked up): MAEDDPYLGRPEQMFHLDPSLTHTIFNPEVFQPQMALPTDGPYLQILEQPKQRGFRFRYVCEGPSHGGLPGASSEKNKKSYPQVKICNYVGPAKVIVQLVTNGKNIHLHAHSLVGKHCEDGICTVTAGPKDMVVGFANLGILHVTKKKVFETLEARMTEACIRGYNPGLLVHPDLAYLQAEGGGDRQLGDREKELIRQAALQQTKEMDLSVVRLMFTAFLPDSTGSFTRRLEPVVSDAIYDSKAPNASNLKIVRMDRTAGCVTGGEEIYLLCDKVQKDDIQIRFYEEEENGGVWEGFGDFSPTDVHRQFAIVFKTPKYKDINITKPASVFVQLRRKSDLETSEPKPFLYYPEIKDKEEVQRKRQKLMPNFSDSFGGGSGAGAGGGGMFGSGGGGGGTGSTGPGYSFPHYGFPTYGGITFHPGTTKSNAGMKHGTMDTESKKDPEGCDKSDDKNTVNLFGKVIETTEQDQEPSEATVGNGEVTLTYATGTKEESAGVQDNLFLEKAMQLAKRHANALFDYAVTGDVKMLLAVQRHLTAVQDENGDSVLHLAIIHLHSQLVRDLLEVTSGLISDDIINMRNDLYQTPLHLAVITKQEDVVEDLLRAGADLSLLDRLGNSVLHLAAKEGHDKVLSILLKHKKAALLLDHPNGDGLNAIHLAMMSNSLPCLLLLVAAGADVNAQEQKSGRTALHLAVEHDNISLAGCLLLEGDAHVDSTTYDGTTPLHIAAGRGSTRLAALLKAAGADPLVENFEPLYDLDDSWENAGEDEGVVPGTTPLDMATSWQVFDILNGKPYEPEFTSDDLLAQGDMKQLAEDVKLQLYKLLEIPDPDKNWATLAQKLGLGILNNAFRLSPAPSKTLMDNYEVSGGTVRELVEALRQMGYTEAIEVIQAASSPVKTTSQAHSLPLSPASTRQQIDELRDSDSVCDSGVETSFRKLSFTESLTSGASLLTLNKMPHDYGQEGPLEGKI
T1 sequence (Q00653 whole entry, looked up): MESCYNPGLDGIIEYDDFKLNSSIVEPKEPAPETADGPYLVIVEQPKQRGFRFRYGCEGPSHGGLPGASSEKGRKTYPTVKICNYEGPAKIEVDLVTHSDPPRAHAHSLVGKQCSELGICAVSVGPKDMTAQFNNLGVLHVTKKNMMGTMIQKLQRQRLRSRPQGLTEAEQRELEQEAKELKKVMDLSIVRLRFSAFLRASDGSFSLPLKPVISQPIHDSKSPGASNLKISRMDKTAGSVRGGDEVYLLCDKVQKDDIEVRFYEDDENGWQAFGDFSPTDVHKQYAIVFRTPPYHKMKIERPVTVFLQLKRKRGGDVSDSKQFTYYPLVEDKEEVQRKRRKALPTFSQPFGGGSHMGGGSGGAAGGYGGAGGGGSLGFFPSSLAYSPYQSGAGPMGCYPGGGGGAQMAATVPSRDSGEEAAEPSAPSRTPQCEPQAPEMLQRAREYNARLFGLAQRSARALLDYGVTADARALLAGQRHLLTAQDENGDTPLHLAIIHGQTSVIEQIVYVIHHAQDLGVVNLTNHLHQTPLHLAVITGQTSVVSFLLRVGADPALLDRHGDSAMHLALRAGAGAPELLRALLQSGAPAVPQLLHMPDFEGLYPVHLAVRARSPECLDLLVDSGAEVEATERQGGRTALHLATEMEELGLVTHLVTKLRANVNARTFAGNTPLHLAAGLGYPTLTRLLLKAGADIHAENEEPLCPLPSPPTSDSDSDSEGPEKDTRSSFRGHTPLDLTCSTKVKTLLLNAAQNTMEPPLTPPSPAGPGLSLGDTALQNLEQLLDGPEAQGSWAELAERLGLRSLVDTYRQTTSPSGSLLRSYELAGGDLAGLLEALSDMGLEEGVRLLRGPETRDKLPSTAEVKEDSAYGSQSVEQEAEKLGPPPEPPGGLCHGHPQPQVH
T1 sequence (Q04206 whole entry, looked up): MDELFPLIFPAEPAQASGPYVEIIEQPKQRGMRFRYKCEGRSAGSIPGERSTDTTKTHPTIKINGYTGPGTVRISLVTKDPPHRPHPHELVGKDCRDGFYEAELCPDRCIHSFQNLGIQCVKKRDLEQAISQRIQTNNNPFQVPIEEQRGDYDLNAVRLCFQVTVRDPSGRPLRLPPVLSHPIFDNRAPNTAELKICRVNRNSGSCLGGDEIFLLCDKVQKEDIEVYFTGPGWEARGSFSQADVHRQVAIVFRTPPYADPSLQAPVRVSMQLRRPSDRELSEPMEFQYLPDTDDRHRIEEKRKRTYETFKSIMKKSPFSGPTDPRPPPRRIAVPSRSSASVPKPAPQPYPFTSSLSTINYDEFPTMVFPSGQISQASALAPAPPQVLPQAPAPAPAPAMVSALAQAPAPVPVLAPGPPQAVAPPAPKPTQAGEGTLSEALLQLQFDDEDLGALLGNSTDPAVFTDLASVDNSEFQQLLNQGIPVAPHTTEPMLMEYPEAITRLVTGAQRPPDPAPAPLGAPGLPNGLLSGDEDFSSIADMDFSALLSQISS

The target of the first assay is T1, Nuclear factor NF-kappa-B complex (Homo sapiens) (UniProt Q00653+P19838+Q04206). The assay can be described thus: (§1) Concentration required for complete inhibition of Nuclear factor kappa B DNA binding. The assay is classed as protein-complex assay. Summed up:
(§2)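 Jurkat T cells (RPMI 1640, 10% FCS, penicillin/streptomycin) pretreated 1 h with sesquiterpene lactone, first at 10, 20, 50, 100 μM, then 1–5 μM or 200–300 μM as needed. Stimulated 1 h with 200 U/mL TNF-α. Total extracts (Totex high-salt buffer) analysed by EMSA with ³²P-labeled NF-κB oligonucleotide, 25 min at room temperature. IC100 is the lowest tested level fully blocking binding; intermediate values assigned the higher level. Each experiment reproduced at least once.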
`CC[C@@H](C)[C@@]1(O)O[C@H]2C[C@@]3(C)OC(=CC3=O)/C(COC(C)=O)=C\[C@H]3OC(=O)[C@@]1(C)C23` (stereo partly specified) came in with an IC100 of 5 µM.

With `C=C1C(=O)O[C@@H]2/C=C(/COC(=O)CC(C)C)C[C@H](OC(C)=O)/C=C(/CO)C(=O)C[C@@H]12`, the IC100 amounted to 12.5 µM.

The compound `C=C(C)C(=O)O[C@H]1C[C@@]2(C)OC(=CC2=O)C(=C)[C@@H](O)[C@H]2OC(=O)C(=C)[C@@H]21` came in with an IC100 of 10 µM.

Compound `C=C(C)C(=O)O[C@@H]1/C=C(\C=O)CCC[C@@]2(CO2)[C@H](O)[C@H]2OC(=O)C(=C)[C@@H]21` came in with an IC100 of 5 µM.

Regarding `C=C1[C@H](O)C[C@H](O)[C@]2(C)CC[C@H]3C(=C)C(=O)O[C@@H]3[C@@H]12`, the IC100 is 100 µM.

`C=C1C(=O)O[C@@H]2C3=C(C(=O)C[C@@H]3C)[C@@H](C)CC[C@@H]12` had an IC100 of 20 µM.

Compound `CC(=O)O[C@H]1[C@@H]2[C@H](C)C(=O)O[C@@H]2C[C@@H](C)[C@@H]2C=CC(=O)[C@]21C` came in with an IC100 of 200 µM.

`C=C(C)C(=O)O[C@H]1C/C(C)=C/C(=O)/C=C(/C)[C@H](O)[C@H]2OC(=O)C(=C)[C@@H]21` registered an IC100 of 10 µM.

Compound `C=C1C(=O)O[C@H]2C/C(CO)=C\CC/C(COC(=O)C(C)(C)O)=C\C[C@H]12` had an IC100 of 50 µM.

Turning to `C=C1C(=O)O[C@@H]2/C=C(/C)CC/C=C(/C)CC[C@@]12O`, the IC100 amounted to 10 µM.

As to `C=C(C)C(=O)O[C@H]1C[C@@]2(C)OC(=CC2=O)C(=C)[C@@H](Cl)[C@H]2OC(=O)C(=C)[C@@H]21`, the IC100 came to 5 µM.

On to `C=C(C)C(=O)O[C@H]1/C(C=O)=C\CC/C(COC(C)=O)=C\[C@H]2OC(=O)C(=C)[C@@H]2[C@@H]1O`, for which the IC100 amounted to 5 µM.

On to `C[C@@H]1C[C@H]2OC(=O)[C@@H](C)[C@H]2[C@H](O)[C@]2(C)C(=O)C=C[C@@H]12`, for which the IC100 was determined as 200 µM.

In the case of `C=C1C(=O)O[C@@H]2C[C@H](C)[C@@H]3CC(=O)C(C)=C3C[C@H]12`, the IC100 worked out at 50 µM.

`C=C(C)C(=O)O[C@H]1[C@H]2C(=C)C(=O)O[C@@H]2[C@@H](O)C(=C)CC/C=C(/C=O)[C@@H]1OC(C)=O` gave an IC100 of 10 µM.

Compound `C=C1C(=O)O[C@@H]2/C=C(/CO)C3=CC(=O)[C@@](C)(C[C@H](OC(=O)/C(C)=C/C)[C@@H]12)O3` displayed an IC100 of 5 µM.

`C=C1[C@H](O)C[C@@H](O)[C@]2(C)CC[C@H]3C(=C)C(=O)O[C@@H]3[C@@H]12` returned an IC100 of 200 µM.

Turning to `C=C(C)C(=O)O[C@H]1[C@@H]2[C@H](C)C(=O)O[C@@H]2C[C@@H](C)[C@@H]2C=CC(=O)[C@]21C`, the IC100 stood at 100 µM.

`C=C1C(=O)O[C@H]2CC(=C)[C@H](O)CC/C(C)=C/[C@@H](O)[C@H]12` registered an IC100 of 50 µM.

In turn, `C=C1C(=O)O[C@@H]2C[C@H](C)C3=C(C[C@H]12)[C@@H](C)CC3=O` showed an IC100 of 20 µM.

In turn, `C=C1C(=O)O[C@@H]2[C@H]3C(C)=CC[C@@H](O)[C@]3(C)CC[C@@H]12` showed an IC100 of 100 µM.

For the compound `C=C(C)C(=O)O[C@@H]1C[C@]2(C)CC[C@@](O)(O2)/C(C)=C\[C@H]2OC(=O)C(=C)[C@@H]21`, the IC100 stood at 50 µM.

Consider `C=C1C(=O)O[C@@H]2[C@@H]3[C@@](C)(CC[C@@H]12)[C@@H](O)C[C@H]1O[C@@]31C`, for which the IC100 was found to be 200 µM.

In turn, `C=C(C)C(=O)O[C@@H]1/C=C(/C=O)CCC[C@@]2(CO2)[C@H](O)[C@H]2OC(=O)C(=C)[C@@H]21` gave an IC100 of 5 µM.

Compound `C=C1C[C@@H]2OC(=O)C(=C)[C@H]2[C@H](O)/C=C(\C)CCC1=O` registered an IC100 of 50 µM.

Turning to `C/C=C(\C)C(=O)O[C@H]1[C@@H]2[C@H](C)C(=O)O[C@@H]2C[C@@H](C)[C@@H]2C=CC(=O)[C@]21C`, the IC100 was determined as 100 µM.

`C=C1C(=O)O[C@H]2C/C(CO)=C\CC/C(COC(=O)C(C)CC)=C\C[C@H]12` (stereo partly specified): the IC100 was found to be 50 µM.

`C=C1C(=O)C[C@H]2C(=C)C(=O)O[C@@H]2/C=C(/COC(=O)C(C)C)CC[C@@H]1OC`: the IC100 is 25 µM.

`C=C1[C@@H]2[C@H]3OC(=O)C(=C)[C@@H]3CCC(=C)[C@@H]2C[C@@H]1OC(C)=O` came in with an IC100 of 100 µM.

Consider `C=C(C)C(=O)O[C@H]1/C(C=O)=C\CC/C(C)=C\[C@H]2OC(=O)C(=C)[C@@H]2[C@@H]1O`, for which the IC100 came out at 5 µM.

`C=C(CO)C(=O)OC/C1=C/C[C@@H]2C(=C)C(=O)O[C@H]2C/C(COC(C)=O)=C\CC1` registered an IC100 of 50 µM.

Another assay concerns the target T1, Nuclear factor NF-kappa-B complex (Homo sapiens). Described as §1. Set-up: unit not given here. The class given is protein-complex assay. The gist of the method: as §2
As to `CC[C@@H](C)[C@@]1(O)O[C@H]2C[C@@]3(C)OC(=CC3=O)/C(COC(C)=O)=C\[C@H]3OC(=O)[C@@]1(C)C23` (stereo partly specified), the pIC100 was -0.69.

In turn, `C=C1C(=O)O[C@@H]2/C=C(/COC(=O)CC(C)C)C[C@H](OC(C)=O)/C=C(/CO)C(=O)C[C@@H]12` registered a pIC100 of -1.09.

As for `C=C(C)C(=O)O[C@H]1C[C@@]2(C)OC(=CC2=O)C(=C)[C@@H](O)[C@H]2OC(=O)C(=C)[C@@H]21`, the pIC100 is -1.

In the case of `C=C(C)C(=O)O[C@@H]1/C=C(\C=O)CCC[C@@]2(CO2)[C@H](O)[C@H]2OC(=O)C(=C)[C@@H]21`, the pIC100 was -1.

As to `C=C1C(=O)O[C@@H]2C3=C(C(=O)C[C@@H]3C)[C@@H](C)CC[C@@H]12`, the pIC100 is -1.3.

Compound `C=C(C)C(=O)O[C@H]1C/C(C)=C/C(=O)/C=C(/C)[C@H](O)[C@H]2OC(=O)C(=C)[C@@H]21` registered a pIC100 of -1.

On to `C=C1C(=O)O[C@H]2C/C(CO)=C\CC/C(COC(=O)C(C)(C)O)=C\C[C@H]12`, for which the pIC100 is -1.69.

The compound `C=C1C(=O)O[C@@H]2/C=C(/C)CC/C=C(/C)CC[C@@]12O` displayed a pIC100 of -1.

The compound `C=C(C)C(=O)O[C@H]1C[C@@]2(C)OC(=CC2=O)C(=C)[C@@H](Cl)[C@H]2OC(=O)C(=C)[C@@H]21` displayed a pIC100 of -0.69.

`C=C(C)C(=O)O[C@H]1/C(C=O)=C\CC/C(COC(C)=O)=C\[C@H]2OC(=O)C(=C)[C@@H]2[C@@H]1O`: the pIC100 is -0.69.

The compound `C=C(C)C(=O)O[C@H]1[C@H]2C(=C)C(=O)O[C@@H]2[C@@H](O)C(=C)CC/C=C(/C=O)[C@@H]1OC(C)=O` showed a pIC100 of -1.

Regarding `C=C1C(=O)O[C@@H]2/C=C(/CO)C3=CC(=O)[C@@](C)(C[C@H](OC(=O)/C(C)=C/C)[C@@H]12)O3`, the pIC100 is -0.69.

On to `C=C1C(=O)O[C@@H]2C[C@H](C)C3=C(C[C@H]12)[C@@H](C)CC3=O`, for which the pIC100 was -1.3.

The compound `C=C(C)C(=O)O[C@@H]1C[C@]2(C)CC[C@@](O)(O2)/C(C)=C\[C@H]2OC(=O)C(=C)[C@@H]21` showed a pIC100 of -1.

In turn, `C=C(C)C(=O)O[C@@H]1/C=C(/C=O)CCC[C@@]2(CO2)[C@H](O)[C@H]2OC(=O)C(=C)[C@@H]21` registered a pIC100 of -0.69.

Compound `C=C1C[C@@H]2OC(=O)C(=C)[C@H]2[C@H](O)/C=C(\C)CCC1=O` yielded a pIC100 of -1.69.

Turning to `C=C1C(=O)O[C@H]2C/C(CO)=C\CC/C(COC(=O)C(C)CC)=C\C[C@H]12` (stereo partly specified), the pIC100 was -1.69.

The compound `C=C1C(=O)C[C@H]2C(=C)C(=O)O[C@@H]2/C=C(/COC(=O)C(C)C)CC[C@@H]1OC` registered a pIC100 of -1.09.

Consider `C=C(C)C(=O)O[C@H]1/C(C=O)=C\CC/C(C)=C\[C@H]2OC(=O)C(=C)[C@@H]2[C@@H]1O`, for which the pIC100 is -0.69.

Take `C=C(CO)C(=O)OC/C1=C/C[C@@H]2C(=C)C(=O)O[C@H]2C/C(COC(C)=O)=C\CC1`: the pIC100 is -1.69.
